# Source: PubChem BioAssay
# dFosB act = activators of delta FosB homodimer, primary screen, biochemical, fluorescence polarization, TAMRA-CDK5 oligo, single point. Protein FosB (Mus musculus), P13346. purified delta FosB; percent of positive-control signal above neutral wells. activation, % at 25 µM. actives 0.99% (n = 340,000). AID 493131, 2011;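 active = mean activation above about 17%, with every replicate also reaching it, limit read from the data, passing the limit was not always enough; inconclusive = only one of the two conditions met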
# CAL PDZ FP-1 = CAL PDZ peptide-binding inhibitors, primary screen, biochemical, fluorescence polarization, Cer-tagged CAL PDZ, HTS. Golgi-associated PDZ and coiled-coil motif-containing protein (Homo sapiens), Q9HD26. actives 0.02% (n = 330,000). inhibition, % at 20 µM. purified CAL PDZ, TMR-peptide fluorescence polarization, 1 h;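 active = highest replicate inhibition of at least 40%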;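 note: plate controls were DMSO neutral control wells for no effect and unlabeled competitor peptide control wells for full effect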
#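 Material: tagged CAL PDZ domain; buffer or medium: 25 mM sodium phosphate pH 7.4, 150 mM NaCl, TCEP, IgG, Thesit; compound dosing: single point, 20 µM; schedule: 1 h incubation at room temperature before polarization reading; measured by: FP readout, S and P plane fluorescence; read-out basis: percent inhibition from loss of millipolarization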
# CAL PDZ FP-2 = untagged CAL PDZ binding inhibitors, primary screen, biochemical, fluorescence polarization, HTS; purified CAL PDZ, TMR-peptide fluorescence polarization, 1 h; inhibition, % at 24.9 µM; actives 0.92% (n = 300,000); AID 602252, 2012;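 active = mean inhibition of at least 30% with at least half of replicates also reaching 30%; inconclusive = no clear call, values can overlap the other calls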;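 note: 0% = DMSO neutral control and 100% = excess unlabeled competitor peptide PRC23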
# Rtt109 Vps75 = inhibitors of C. albicans Rtt109/Vps75 HAT, primary screen, biochemical, ThioGlo CoA-SH fluorescence, plate reader. purified Rtt109/Vps75, 4 h. Histone acetyltransferase RTT109 (Candida albicans (strain SC5314 / ATCC MYA-2876)), …. inhibition, % at 34.9 µM. actives 0.16% (n = 330,000). AID 540336, 2011;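 active = inhibition of at least 50% in every replicate; inconclusive = best replicate reaches 50% inhibition but some replicates fall short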
# Target sequence (Q5AAJ8 whole entry, looked up): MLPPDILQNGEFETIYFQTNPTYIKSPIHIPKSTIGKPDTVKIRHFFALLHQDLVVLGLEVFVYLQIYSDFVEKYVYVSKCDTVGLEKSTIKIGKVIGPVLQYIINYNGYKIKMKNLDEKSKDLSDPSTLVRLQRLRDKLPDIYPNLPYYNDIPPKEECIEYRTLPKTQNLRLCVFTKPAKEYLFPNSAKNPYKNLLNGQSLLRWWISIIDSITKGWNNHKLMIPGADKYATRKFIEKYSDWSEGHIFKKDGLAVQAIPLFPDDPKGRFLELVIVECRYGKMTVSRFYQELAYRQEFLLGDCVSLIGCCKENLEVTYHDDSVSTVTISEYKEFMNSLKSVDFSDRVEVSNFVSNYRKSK
# CDK5 inh = inhibitors of human CDK5/p35 kinase, primary screen, biochemical, single concentration; Cyclin-dependent kinase 5 (Homo sapiens) + Cyclin-dependent kinase 5 activator 1 (Homo …; Recombinant CDK5/p35, ADP-Glo luminescence, 60 min; inhibition, % at 10 µM; actives 0.01% (n = 330,000);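 active = highest replicate inhibition of at least 50% and at least 75% of replicates reaching 50%; inconclusive = only one of the two criteria met; inactive = both criteria failed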;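 note: plate controls were DMSO neutral control for no effect and GW8510 at 10 µM for full effect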
# DYRK1A inh = rat Dyrk1A kinase inhibitors, primary screen, biochemical, single point, plate reader. ADP-Glo luminescence, NFATc1 peptide. inhibition, % at 12.5 µM. actives 0.43% (n = 310,000). Dual specificity tyrosine-phosphorylation-regulated kinase 1A (Rattus norvegicus), Q63470; in the data active = inhibition above about 50%;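 note: plate controls were vehicle with enzyme for no effect and no enzyme for full effect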
# * marks the source's active call; other numbers are inactive results; ? = inconclusive; · = no result shown. Shown are actives, neighbours in structure and some others; about 2.2% of the full set was active somewhere.
SMILES,dFosB act,CAL PDZ FP-1,CAL PDZ FP-2,Rtt109 Vps75,CDK5 inh,DYRK1A inh
Cc1ccc(-c2nc(N)n(C(=O)c3cccs3)n2)cc1,2,10,83*,-8,-1,0
Cc1cc(C(=O)O)cc(S(=O)(=O)Nc2c(C)nn(C)c2C)c1C,-9,0,1,-1,1,·
Cc1cc(Br)cc(Cl)c1OC(=O)c1ccncc1,4,-2,47*,9,1,2
COc1cc(C2NC(=O)C(C#N)=C(Nc3cccc(C)c3)S2)ccc1O (stereo not given),2,-1,3,147*,2,5
CCCCNC(=O)c1cn(CC(C)C)c(=O)c2c1c1ccccc1n2C,-2,-1,-4,7,0,-2
COc1ccc(S(=O)(=O)N2CCN(c3ccccn3)CC2)cc1OC,-4,-2,-2,53*,-2,-4
CCOc1ccc2noc3c2c1C(=O)c1ccccc1-3,-21,0,1,-7,1,1
O=[N+]([O-])c1c(Nc2ccccc2O)ccc2nonc12,0,-1,36*,4,-1,-1
O=C(NCc1cccnc1)c1ccc(NC(=O)c2ccco2)cc1,-10,-1,135*,-1,·,5
CCOC(=O)c1c(/N=C/C2C(=O)CC(C)(C)CC2=O)sc2c1CCCC2,2,-1,79*,-10,0,2
O=C(NCC(=O)N(CC1CCCO1)C(C(=O)NC1CCCCC1)c1cccnc1)c1cccs1 (stereo not given),-4,0,·,-3,-2,1
NC(=O)CC(NC(=O)Cc1cccc2ccccc12)c1ccc(NCc2ccccn2)c([N+](=O)[O-])c1 (stereo not given),-4,0,32*,6,-1,-4
CN(C)c1ccc2nc3c(=O)[nH]c(=O)nc-3n(CC(O)C(O)C(O)CO)c2c1 (stereo not given),117*,-8,·,-1,5,2
CCN(CC)c1ccc(NS(=O)(=O)c2ccc(OC)cc2)cc1,8,-1,66*,2,0,2
COc1cc(-c2noc(CCCC(=O)Nc3cccnc3)n2)cc(OC)c1OC,3,-1,69*,-5,-1,-1
CC1CCN(C(=O)CN2C(=O)NC(C)(c3ccc4ccccc4c3)C2=O)CC1 (stereo not given),-9,0,-3,9,-1,-2
CS(=O)(=O)c1ccc2nc(NC(=O)c3ccccc3)sc2c1,0,-1,-3,0,3,9
COC(=O)C1CCN(C2CC(=O)N(c3cc(C)cc(C)c3)C2=O)CC1 (stereo not given),-8,-2,-1,48,-2,-3
CN(c1ccc(OCC(=O)N2CCC(C(N)=O)CC2)cc1)S(=O)(=O)c1cccs1,5,0,62*,-4,-1,·
CN(C(=O)c1ccc(NC(=O)c2ccco2)cc1)c1ccccc1,-9,0,-5,0,2,5
CC(Sc1nnnn1-c1ccccc1)C(=O)NC1CCCC1 (stereo not given),-3,0,-1,9,1,-3
COc1ccccc1C(=O)NNC(=O)c1ccc(NC(=O)C(C)C)cc1,2,-2,66*,-7,0,·
N=C1C(c2ccccc2)=C(O)CN1c1cccc(S(=O)(=O)Nc2cccc(C(F)(F)F)c2)c1,-6,-1,2,·,-1,2
CCN(CC)Cc1cc(Nc2ccnc3cc(Cl)ccc23)ccc1O,44*,0,-2,1,1,34
O=C(O)c1cccc(NC(=O)c2cccc(S(=O)(=O)Nc3cccc([N+](=O)[O-])c3)c2)c1,6,-2,96*,0,0,-1
SMILES,dFosB act,CAL PDZ FP-1,CAL PDZ FP-2,Rtt109 Vps75,CDK5 inh,DYRK1A inh
Nc1cc(=O)[nH]c(SCC(=O)Nc2cc(S(=O)(=O)N3CCCCCC3)ccc2Cl)n1,37*,-1,-2,-1,-2,-1
O=C(CCN1CCN(c2ccccc2)CC1)N/N=C/c1ccccc1OC(F)F,-9,0,-2,-7,-1,4
O=C(Nc1cccc2ccccc12)/C(=C/c1ccc([N+](=O)[O-])cc1)NC(=O)c1ccccc1,13,-1,68*,-2,-2,3
COc1ccc(S(=O)(=O)Nc2cccc3c2O[C@H](CN(C)C(=O)NC(C)C)[C@@H](C)CN([C@H](C)CO)C3=O)cc1,-8,-1,0,2,2,16
CCOc1ccccc1C1c2[nH]c3ccccc3c2C[C@H]2C(=O)N(C3CCN(Cc4ccccc4)CC3)CC(=O)N12 (stereo not given in full),63*,1,5,6,0,-4
COc1cccc2sc(/N=C/N(C)C)nc12,6,-1,·,2,0,11
CC(=O)C1=C(O)C(=O)N(c2ccc(Br)cc2)C1c1ccc(Cl)cc1 (stereo not given),-8,-1,-4,9,0,-5
Cc1ccc(-c2nc(N)sc2CC(=O)OCC(=O)NCC2CCCO2)cc1 (stereo not given),-7,-4,0,-14,0,-6
CC(C)(C)S(=O)(=O)c1cnc2c(-c3ccsc3)cnn2c1N,-6,0,48*,4,-1,·
CC(C)N(C(=O)[C@H]1C[C@H](CC(=O)NCCCn2ccnc2)C(=O)N2CCc3c([nH]c4cc(CCC(=O)N(C)C)ccc34)[C@]12C)C(C)C,-6,0,1,-2,0,·
O=C(CCl)N1c2ccccc2CCc2ccccc21,3,-16,46*,3,0,4
O=c1[nH]cnc2c1sc1nc3c(c(-c4ccc(Cl)cc4)c12)CCC3,-23,-15,·,-3,-1,12
CC(C)CCN(C(=O)CNC(=O)c1ccco1)C(C(=O)NC1CCCCC1)c1ccco1 (stereo not given),-3,-1,-7,-13,1,0
Cc1ccc(C(=S)N2CCN(Cc3ccccc3)CC2)s1,-8,-1,-5,5,1,0
CCCCC(=O)Nc1ccc(C(=O)N2CCC(C(=O)OCC)CC2)cc1,2,1,-1,-12,2,6
CC(C)C[C@@H](CN1CCC[C@@H]1CN1C(=O)C(=O)NC[C@@H]1Cc1ccccc1)N1C[C@H](Cc2ccc(O)cc2)N(CCc2ccccc2)C(=O)C1=O,-18,-1,-11,-7,1,0
CC(C)CC(C(=O)O)N1C(=O)C2C3CC(C2C1=O)C1C(c2ccccc2)c2sc(=O)[nH]c2SC31 (stereo not given),-10,-2,0,-32,-1,-8
COc1ccc(C(=O)NCCN2CCCC2)cc1,5,-1,-3,2,0,-3
O=C(Nc1ccccc1N1CCOCC1)c1cccnc1,5,10,85*,-3,0,0
O=C(O)c1ccc(-c2ccc(OS(=O)(=O)c3ccccc3F)cc2)cc1,2,-3,45*,-5,1,2
